{"source": "PubChem BioAssay AID624010", "about": "(Broad Institute, 2012)", "biological_target": "Scavenger receptor class B member 1 (Mus musculus) (UniProt Q61009)", "sequence (Q61009 whole entry C384S)": "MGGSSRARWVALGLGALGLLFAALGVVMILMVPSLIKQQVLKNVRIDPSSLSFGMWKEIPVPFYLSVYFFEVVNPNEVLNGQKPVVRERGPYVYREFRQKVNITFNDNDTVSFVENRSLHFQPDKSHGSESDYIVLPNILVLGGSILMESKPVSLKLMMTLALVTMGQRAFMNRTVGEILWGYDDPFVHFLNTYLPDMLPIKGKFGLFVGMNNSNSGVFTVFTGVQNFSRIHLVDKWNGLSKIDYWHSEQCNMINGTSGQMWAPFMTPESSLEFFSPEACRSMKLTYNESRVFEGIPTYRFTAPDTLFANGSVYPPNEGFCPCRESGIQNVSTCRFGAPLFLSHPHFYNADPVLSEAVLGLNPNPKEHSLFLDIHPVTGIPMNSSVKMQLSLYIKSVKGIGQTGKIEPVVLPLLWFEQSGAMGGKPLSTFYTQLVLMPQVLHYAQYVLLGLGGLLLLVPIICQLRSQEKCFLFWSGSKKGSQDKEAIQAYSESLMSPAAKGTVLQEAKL", "assay": "HDL cholesteryl ester uptake inhibitors via mutant SR-BI, dose response, mechanism study for SR-BI HDL uptake inhibitor project, cell-based, C384S mutant, scintillation, dry powder (AID 624010)", "conditions": "CHO ldlA C384S mSR-BI, [3H]CE-HDL uptake", "outline": "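Test system – CHO cells without LDL receptor, expressing C384S mutant mouse SR-BI · Medium – Ham's F12K with 0.5% fatty-acid-free BSA and 0.5% DMSO · Also added – [3H]CE-HDL · Incubation – 1 h compound preincubation, then 2 h HDL uptake, 37 °C · Signal – scintillation counting of [3H] label · Control set – unlabeled HDL excess (40-fold) and no-compound wells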", "data": [{"smiles": "CC(C)NC(=O)Nc1ccc2c(c1)C(=O)N([C@H](C)CO)C[C@@H](C)[C@H](CN(C)S(=O)(=O)c1ccc(Cl)cc1)O2", "values": [{"measurement": "AC50", "result": 500, "unit": "nM"}]}]}
